According to ChEMBL document CHEMBL1955815, “The synthesis of ethacrynic acid thiazole derivatives as glutathione S-transferase pi inhibitors” (2012):

Tested on: HL-60
Experiment: Growth inhibition of human HL60 cells after 72 hrs by trypan blue staining
Format: functional
Settings: HL-60, 72 h
Procedure, shortened: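 HL-60 cells kept in RPMI-1640 with 10% heat-inactivated FBS, penicillin/streptomycin and L-glutamine at 37 °C, 5% CO2. Seeded at 4×10^4/mL in 24-well plates and exposed to a range of concentrations for 72 h. Trypan blue-positive and -negative cells were both counted. Inhibition = (1−Nt/Nc)×100%, and GI50 is the concentration giving half-maximal growth inhibition versus untreated cells.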

Compound | GI50 [µM]
C=C(C)C(=O)c1ccc(OCc2nc(-c3ccc([N+](=O)[O-])cc3)cs2)c(C)c1C | 5.1
C=C(CC)C(=O)c1ccc(OCc2nc(-c3ccc4ccccc4c3)cs2)c(C)c1C | 2
C=C(CC)C(=O)c1ccc(OCc2nc(-c3ccc4ccccc4c3)cs2)cc1Cl | 0.9
C=C(CC)C(=O)c1ccc(OCc2nc(-c3ccc(C(F)(F)F)cc3)cs2)c(Cl)c1Cl | 1.6
C=C(CC)C(=O)c1ccc(OCc2nc(-c3ccc([N+](=O)[O-])cc3)cs2)c(C)c1C | 3.6
C=C(CC)C(=O)c1ccc(OCc2nc(-c3ccc([N+](=O)[O-])cc3)cs2)c(Cl)c1Cl | 1
C=C(CC)C(=O)c1ccc(OCc2nc(-c3ccc(C(F)(F)F)cc3)cs2)c(C)c1C | 1.5
C=C(CC)C(=O)c1ccc(OCc2nc(-c3ccc(C(F)(F)F)cc3)cs2)cc1Cl | 2
C=C(CC)C(=O)c1ccc(OCc2nc(-c3ccc4ccccc4c3)cs2)c(Cl)c1Cl | 3.6
C=C(C)C(=O)c1ccc(OCc2nc(-c3ccc(C(F)(F)F)cc3)cs2)c(C)c1C | 3.1
C=C(CC)C(=O)c1ccc(OCc2nc(-c3ccc([N+](=O)[O-])cc3)cs2)cc1Cl | 0.8
C=C(CC)C(=O)c1ccc(OCC(=O)O)c(Cl)c1Cl [ETHACRYNIC ACID] | 44.2
C=C(C)C(=O)c1ccc(OCc2nc(-c3ccc4ccccc4c3)cs2)c(C)c1C | 2.3

Continued, values first:

GI50 [µM] | Compound
4.7 | C=C(C)C(=O)c1ccc(OCc2nc(-c3ccccc3)cs2)cc1C
6.4 | C=C(C)C(=O)c1ccc(OCc2nc(-c3ccccc3)cs2)cc1Cl
1.4 | C=C(C)C(=O)c1ccc(OCc2nc(-c3ccc(C(F)(F)F)cc3)cs2)cc1Cl
3.4 | C=C(C)C(=O)c1ccc(OCc2nc(-c3ccccc3)cs2)c(C)c1C
2.9 | C=C(C)C(=O)c1ccc(OCc2nc(-c3ccc4ccccc4c3)cs2)cc1Cl
5.9 | C=C(C)C(=O)c1ccc(OCc2nc(-c3ccc([N+](=O)[O-])cc3)cs2)cc1Cl
